Assay results reported in ChEMBL document CHEMBL1147345, “Appenolides A-C: three new antifungal furanones from the coprophilous fungus Podospora appendiculata” (1993).
Calls of active or inactive are those of the source. The rule behind the calls is not given here.

Tests used:
Assay type in all cases: functional
Bacillus subtilis = assay: Antibacterial activity against Bacillus subtilis ATCC 6051 at 150 ug/disk by standard disk assay; conditions: for zone of inhibition at 150 µg/disc: read-out: IZ
Method in brief: (§1)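 Standard disc assay with 150 µg of compound loaded per disc. Activity is read as the zone of inhibition around the disc, in mm.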

Ascobolus stercorarius = assay: Antifungal activity against Ascobolus furfuraceus NRRL 6460 assessed as reduction in radial growth rate at 50 ug/disk by centerpoint inoculation disk assay; set-up: scale not given: the % may be the effect or the level left
Candida albicans = assay: Antifungal activity against Candida albicans ATCC 14053 at 150 ug/disk by standard disk assay; conditions: read-out: IZ; method in brief: as §1
Sordaria fimicola = assay: Antifungal activity against Sordaria fimicola NRRL 6459 assessed as reduction in radial growth rate at 150 ug/disk by centerpoint inoculation disk assay; set-up: scale not given: the % may be the effect or the level left

| SMILES | Activity (Bacillus subtilis) | Activity (Ascobolus stercorarius) | zone of inhibition at 150 µg/disc (Candida albicans) [mm] | Activity (Sordaria fimicola) | zone of inhibition at 150 µg/disc (Bacillus subtilis) [mm] |
| --- | --- | --- | --- | --- | --- |
| CC(=O)CCCCC/C=C/C1=C(C)C(=O)OC1 [APPENOLIDE A] | inactive | 26% | 12 | 54% |  |
| CCC(O)CCCC/C=C/C1=C(C)C(=O)OC1 (configuration not stated) [APPENOLIDE C] |  | Active | 12 | Active | 8 |
| CC1=C(/C=C/CCCCCC(C)O)COC1=O (configuration not stated) [APPENOLIDE B] |  | Active | 12 | Active | 8 |
